Assay results as given in ChEMBL document CHEMBL1221221, “Discovering chemical modifiers of oncogene-regulated hematopoietic differentiation” (Nat Chem Biol, 2009).
The source made the active and inactive calls. The calls are words filed in the database; no cut-off is given here.

Assays:
[1] = target: Glycogen synthase kinase 3 beta (Danio rerio) (UniProt Q9YH60); assay: Inhibition of GSK-3-beta-mediated activation of […] signaling in heterozygous transgenic zebrafish embryo assessed as effect on MPO gene expression at 0.5 uM by in-situ hybridization analysis
Procedure, shortened: (§1)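 Heterozygous Tg(hsp:AML1-ETO) embryos exposed to the GSK-3β inhibitor from 14 hpf, after gastrulation, then given a mild heat treatment (37 °C, 1 h) or none. DMSO vehicle control. In situ hybridization for gata1 or mpo. Scored as numbers of embryos showing gata1 downregulation or mpo upregulation.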

[2] = target: Glycogen synthase kinase 3 beta (Danio rerio) (UniProt Q9YH60); assay: Inhibition of GSK-3-beta-mediated activation of […] signaling in heat-stimulated heterozygous transgenic zebrafish embryo assessed as down-regulation of gata1 gene expression at 0.5 uM by in-situ hybridization analysis; procedure, shortened: as §1
[3] = target: Glycogen synthase kinase 3 beta (Danio rerio) (UniProt Q9YH60); assay: Inhibition of GSK-3-beta-mediated activation of […] signaling in heat-stimulated heterozygous transgenic zebrafish embryo assessed as upregulation of MPO gene expression at 0.5 uM by in-situ hybridization analysis; procedure, shortened: as §1
[4] = target: Glycogen synthase kinase 3 beta (Danio rerio) (UniProt Q9YH60); assay: Inhibition of GSK-3-beta-mediated activation of […] signaling in heterozygous transgenic zebrafish embryo assessed as effect on gata1 gene expression at 0.5 uM by in-situ hybridization analysis; procedure, shortened: as §1
Danio rerio [5] = organism: Danio rerio; assay: Effect on gross morphology of heterozygous transgenic zebrafish embryo at 0.5 uM; type: ADME, organism-based; conditions: in vivo
Danio rerio [6] = organism: Danio rerio; assay: Inhibition of Hsp70 expression in heterozygous transgenic zebrafish embryo at 0.15 uM by Western blot analysis; type: functional, organism-based
Procedure, shortened: (§2)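 Heterozygous Tg(hsp:AML1-ETO) embryos, bred from homozygous transgenic × wild-type crosses, were heat-treated at 39−40 °C for 1 h to induce AE. Lysates were Western blotted with anti-AML1 antibody for AE and also probed for Hsp70, with Akt as the loading reference. Controls were DMSO vehicle, heat-treated wild-type embryos, and unheated transgenic embryos.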

Danio rerio [7] = organism: Danio rerio; assay: Inhibition of heat-induced AML1-ETO protein expression in heterozygous transgenic zebrafish embryo at 0.15 uM by Western blot analysis; type: functional, organism-based; procedure, shortened: as §2
Danio rerio [8] = organism: Danio rerio; assay: Inhibition of COX2 in heat-stimulated heterozygous transgenic zebrafish embryo assessed as MPO-positive granulocytic cell accumulation at 25 uM by in situ hybridization analysis
Procedure, shortened: (§3)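 Heterozygous Tg(hsp:AML1-ETO) embryos given heat treatment at 39−40 °C for 1 h at 16−18 hpf. Compound added in DMSO right at the end of heat treatment, with or without PGE2 (20 μM). Embryos fixed at 36−40 hpf for mpo in situ hybridization of granulocytic cells. Scored as counts of embryos showing the phenotype; unheated transgenic embryos also tested.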

Danio rerio [9] = organism: Danio rerio; assay: Inhibition of COX2-mediated decrease in gata1 expression in heterozygous transgenic zebrafish embryo assessed as restoration of gata1 level at 25 uM by in-situ hybridization analysis
Procedure, shortened: (§4)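 Heterozygous Tg(hsp:AML1-ETO) embryos from homozygous × wild-type crosses. Compound added in DMSO 1 h before heat treatment at 39−40 °C for 1 h at 16−18 hpf. Embryos fixed 90 min after heat treatment, then whole-mount in situ hybridization for gata1 in posterior blood islands. Scored as counts of embryos showing the phenotype. DMSO vehicle control; unheated transgenic embryos for comparison.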

Danio rerio [10] = organism: Danio rerio; assay: Inhibition of COX2 in heat-stimulated heterozygous transgenic zebrafish embryo assessed as MPO-positive granulocytic cell accumulation at 25 uM by in situ hybridization analysis in presence of PGE2; procedure, shortened: as §3
Danio rerio [11] = organism: Danio rerio; assay: Inhibition of COX2-mediated decrease in gata1 expression in heat-stimulated heterozygous transgenic zebrafish embryo assessed as restoration of gata1 level at 25 uM by in-situ hybridization analysis; procedure, shortened: as §4
Danio rerio [12] = organism: Danio rerio; assay: Inhibition of COX2 in heterozygous transgenic zebrafish embryo assessed as MPO-positive granulocytic cell accumulation at 25 uM by in situ hybridization analysis; procedure, shortened: as §3
Danio rerio [13] = organism: Danio rerio; assay: Inhibition of heat-induced AML1-ETO protein expression in heterozygous transgenic zebrafish embryo by Western blot analysis; type: functional, organism-based; procedure, shortened: as §2
Danio rerio [14] = organism: Danio rerio; assay: Inhibition of AML1-ETO protein translation in heterozygous transgenic zebrafish assessed as suppression of phenotype appearance; type: functional, organism-based
Procedure, shortened: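 Heterozygous Tg(hsp:AML1-ETO) embryos were dechorionated with pronase at 12−16 hpf and kept in E3 buffer, five per well. Compound was added at 20 μM final. One hour later, AE expression was induced by heat shock at 40 °C for 1 h, followed by 90 min at 28.5 °C. Embryos were then fixed and gata1 in situ hybridization was scored in the posterior blood islands.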

Danio rerio [15] = organism: Danio rerio; assay: Induction of AML1-ETO protein translation in 39 to 40 degC heat-stimulated heterozygous transgenic zebrafish assessed as phenotype appearance after 1 hr by in-situ hybridization analysis; type: functional, organism-based
Danio rerio [16] = organism: Danio rerio; assay: Effect on l-plastin gene expression in wild type zebrafish embryo at 20 uM treated 14 hrs post fertilization by in-situ hybridization analysis; type: functional, organism-based
Danio rerio [17] = organism: Danio rerio; assay: Induction of MPO-positive granulocytic cell accumulation in heat-stimulated heterozygous transgenic zebrafish embryo; type: functional, organism-based
Danio rerio [18] = organism: Danio rerio; assay: Effect on gata1 gene expression in wild type zebrafish embryo at 20 uM treated 14 hrs post fertilization by in-situ hybridization analysis; type: functional, organism-based
Danio rerio [19] = organism: Danio rerio; assay: Upregulation of MPO gene expression in 39 to 40 degC heat-stimulated heterozygous transgenic zebrafish embryo after 1 hr by in-situ hybridization analysis; type: functional, organism-based
Danio rerio [20] = organism: Danio rerio; assay: Induction of AML1-ETO protein translation in 37 degC heat-stimulated heterozygous transgenic zebrafish assessed as phenotype appearance after 1 hr by in-situ hybridization analysis; type: functional, organism-based
Danio rerio [21] = organism: Danio rerio; assay: Downregulation of gata1 gene expression in 39 to 40 degC heat-stimulated heterozygous transgenic zebrafish embryo after 1 hr by in-situ hybridization analysis; type: functional, organism-based
Danio rerio [22] = organism: Danio rerio; assay: Effect on scl gene expression in wild type zebrafish embryo at 20 uM treated 14 hrs post fertilization by in-situ hybridization analysis; type: functional, organism-based
Danio rerio [23] = organism: Danio rerio; assay: Effect on MPO gene expression in wild type zebrafish embryo at 20 uM treated 14 hrs post fertilization by in-situ hybridization analysis; type: functional, organism-based
Danio rerio [24] = organism: Danio rerio; assay: Inhibition of COX2-mediated decrease in gata1 expression in heat-stimulated heterozygous transgenic zebrafish embryo assessed as restoration of gata1 level at 20 uM by in-situ hybridization analysis; procedure, shortened: as §4
Danio rerio [25] = organism: Danio rerio; assay: Inhibition of COX2 in heat-stimulated heterozygous transgenic zebrafish embryo assessed as MPO-positive granulocytic cell accumulation at 20 uM by in situ hybridization analysis in presence of PGE2; procedure, shortened: as §3
Danio rerio [26] = organism: Danio rerio; assay: Inhibition of COX2-mediated decrease in gata1 expression in heterozygous transgenic zebrafish embryo assessed as restoration of gata1 level at 20 uM by in-situ hybridization analysis; procedure, shortened: as §4
Danio rerio [27] = organism: Danio rerio; assay: Inhibition of COX2 in heterozygous transgenic zebrafish embryo assessed as MPO-positive granulocytic cell accumulation at 20 uM by in situ hybridization analysis; procedure, shortened: as §3
Danio rerio [28] = organism: Danio rerio; assay: Inhibition of COX2 in heat-stimulated heterozygous transgenic zebrafish embryo assessed as MPO-positive granulocytic cell accumulation at 20 uM by in situ hybridization analysis; procedure, shortened: as §3
Danio rerio [29] = organism: Danio rerio; assay: Inhibition of Hsp70 expression in heterozygous transgenic zebrafish embryo at 0.5 uM by Western blot analysis; type: functional, organism-based
Procedure, shortened: (§5)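 Heterozygous Tg(hsp:AML1-ETO) embryos treated with compound or DMSO and heat-treated to induce transgene expression. Lysates examined by Western blot with anti-AML1 antibody for AML1-ETO, and also probed for Hsp70. Akt used as loading reference. Controls were heat-treated wild-type embryos and unheated transgenic embryos.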

Danio rerio [30] = organism: Danio rerio; assay: Inhibition of heat-induced AML1-ETO protein expression in heterozygous transgenic zebrafish embryo at 0.5 uM by Western blot analysis; type: functional, organism-based; procedure, shortened: as §5
Danio rerio [31] = organism: Danio rerio; conditions: 40 uM
Danio rerio [32] = organism: Danio rerio; conditions: 40 uM; remark: listed apart in the source
Danio rerio [33] = organism: Danio rerio; conditions: 40 uM; remark: listed apart in the source
Danio rerio [34] = organism: Danio rerio; conditions: 40 uM; remark: listed apart in the source

Chain of Glycogen synthase kinase 3 beta (Danio rerio) (Q9YH60 as listed by the source): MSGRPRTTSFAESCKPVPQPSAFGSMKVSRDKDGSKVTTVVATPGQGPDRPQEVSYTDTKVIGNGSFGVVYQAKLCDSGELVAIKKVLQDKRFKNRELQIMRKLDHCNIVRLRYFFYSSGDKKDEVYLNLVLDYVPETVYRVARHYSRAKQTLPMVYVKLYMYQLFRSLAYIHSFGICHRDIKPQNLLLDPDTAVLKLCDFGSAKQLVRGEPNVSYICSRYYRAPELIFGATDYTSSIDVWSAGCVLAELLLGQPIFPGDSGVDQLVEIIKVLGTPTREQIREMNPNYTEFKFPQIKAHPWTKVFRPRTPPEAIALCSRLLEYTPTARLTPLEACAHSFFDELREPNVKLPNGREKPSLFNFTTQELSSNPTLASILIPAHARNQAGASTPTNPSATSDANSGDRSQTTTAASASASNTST

In the case of `O=C1Nc2cc(Br)ccc2/C1=C1/Nc2ccccc2/C1=N\O` [6BIO], the inhibition [1] was “Active”, the inhibition [2] was “Active” and the inhibition [3] was “Active”. For the same compound, the inhibition [4] was “Active” and the Activity (Danio rerio [5]) was “Toxic”.

In the case of `C=C(C)[C@H]1Cc2c(ccc3c2O[C@@H]2COc4cc(OC)c(OC)cc4[C@@H]2C3=O)O1`, the inhibition (Danio rerio [6]) was “Active” and the inhibition (Danio rerio [7]) was “Active”.

In the case of `CS(=O)(=O)Nc1ccc([N+](=O)[O-])cc1OC1CCCCC1`, the inhibition (Danio rerio [8]) was “Active”, the inhibition (Danio rerio [9]) was “inactive” and the inhibition (Danio rerio [10]) was “inactive”. For the same compound, the inhibition (Danio rerio [11]) was “Active” and the inhibition (Danio rerio [12]) was “inactive”.

With `O=c1oc2ccccc2c(O)c1Cc1c(O)c2ccccc2oc1=O` the “inhibition of AML1-ETO protein expression (active/not active)” value (from here on “inhibition … (active/not active)”) (Danio rerio [13]) was “inactive”.

For `C[C@@H]1C[C@@H]([C@H](O)CC2CC(=O)NC(=O)C2)C(=O)[C@@H](C)C1`, the inhibition (Danio rerio [6]) was “Active” and the Imax (Danio rerio [14]) was “Active”.

With `CCCCC[C@H](O)/C=C/[C@H]1[C@H](O)CC(=O)[C@@H]1C/C=C\CCCC(=O)O` the Activity (Danio rerio [15]) was “Active”, the Activity (Danio rerio [16]) was “inactive” and the Activity (Danio rerio [17]) was “Active”. The Activity (Danio rerio [18]) was “inactive”, the inhibition (Danio rerio [19]) was “inactive” and the inhibition (Danio rerio [20]) was “Active”. For the same compound, the inhibition (Danio rerio [21]) was “inactive”, the Activity (Danio rerio [22]) was “inactive” and the Activity (Danio rerio [23]) was “inactive”.

With `Oc1ccc(Cl)cc1Cc1cc(Cl)ccc1O` the “inhibition … (active/not active)” value (Danio rerio [13]) was “Active”.

With `COc1ccc2c(c1)c(CC(=O)O)c(C)n2C(=O)c1ccc(Cl)cc1` the inhibition (Danio rerio [24]) was “Active”, the inhibition (Danio rerio [25]) was “inactive” and the inhibition (Danio rerio [26]) was “inactive”. The inhibition (Danio rerio [27]) was “inactive” and the inhibition (Danio rerio [28]) was “Active”.

`Oc1c(Cl)cc(Cl)cc1Sc1cc(Cl)cc(Cl)c1O` was tested, and the “inhibition … (active/not active)” value (Danio rerio [13]) was “Active”.

For `COc1ccc2c(c1)O[C@@H]1COc3cc(OC)c(OC)cc3[C@@H]1C2=O`, the “inhibition … (active/not active)” value (Danio rerio [13]) was “Active”.

In the case of `CC(/C=C/C(=O)NO)=C\[C@@H](C)C(=O)c1ccc(N(C)C)cc1`, the inhibition (Danio rerio [29]) was “inactive” and the inhibition (Danio rerio [30]) was “inactive”.

For `CS(=O)(=O)Nc1ccc([N+](=O)[O-])cc1Oc1ccccc1`, the inhibition (Danio rerio [31]) was “inactive”, the inhibition (Danio rerio [32]) was “inactive” and the inhibition (Danio rerio [33]) was “Active”. The inhibition (Danio rerio [29]) was “inactive”, the inhibition (Danio rerio [30]) was “inactive” and the inhibition (Danio rerio [34]) was “inactive”.
